# The full list was thinned out, with hits kept by preference.
# L major viab = Leishmania major promastigote growth inhibition, primary screen. AID 1063, 2008. inhibition, % at 10 µM. Leishmania major promastigotes, resazurin fluorescence viability. hit rate 9% among 200,000; in the data active = inhibition above about 50%;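 note: promastigotes grown with compound for 44 hours at 28 °C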
# Hsp70 act = Hsp70 transcriptional activators, primary screen, cell-based, HeLa, Hsp70 promoter luciferase, luminescence, 10 µM; AID 1203, 2008; hit rate 0.04% among 200,000; activation, % at 10 µM; HeLa Hsp70 promoter luciferase reporter; scaled: vehicle 0, proteasome-inhibitor control 100%;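 active = activation above the mean across all tested compounds plus 3 SD, cutoff set per campaign, cut at about 5.5% in these data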
# HSF-1 act = HSF-1 activators, primary screen, NIH3T3-HGL cells, MG132 stress, luminescence, single point. hit rate 1.7% among 300,000. NIH3T3-HGL HSF-1 luciferase reporter, 8 h; 100% = twice DMSO control signal. activation, % at 9 µM;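 active = mean replicate activation of at least 50% with a set share of replicates each reaching 50%; inconclusive = only one of those two conditions met; inactive = mean below 50% and too few replicates reaching it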
# T cruzi repl = inhibitors of intracellular T. cruzi growth, primary screen, luminescence, NIH3T3 host cells. T. cruzi beta-gal in NIH3T3, 90 h. inhibition, % (no concentration beside the values). hit rate 1.4% among 300,000. AID 1885, 2009;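 active = mean inhibition across valid replicates above about 55%, limit read from the data; inconclusive = mean below that limit but half or more replicates reach it; inactive = mean below it, under half of replicates reach it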;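 note: signal also drops with host cell toxicity which is not excluded here; higher percent means less beta-gal luminescence so fewer parasites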
#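 Read-out: Parasite load inhibition, % | Test system: Mouse NIH/3T3 fibroblasts infected with β-gal-expressing T. cruzi Tulahuen C4 | Amount: 5,000 cells/well | Medium: DMEM, 2% fetal bovine serum | Signal: GalScreen β-gal luminescence, detergent lysis, 60 min | Timing: 3 h attach, ≥90 h co-culture | Also added: Tulahuen C4 trypomastigotes, 5000/well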
# HSF1 inh = HSF1 inhibitors in luciferase reporter cells, primary screen, cell-based, NIH3T3, luminescence | NIH3T3-HGL HSE-luciferase, MG132-induced, luminescence 8 h; stronger effect = lower value | activity change, negative = inhibition, % at 7.5 µM (by protocol) | hit rate 0.77% among 300,000 | AID 2098, 2009;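 active = more than half of replicate wells show activity change below -50%, luminescence cut by over half; inconclusive = some wells, but at most half, below -50%; inactive = no replicate well below -50%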;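 note: luciferase reports HSF-1 transcriptional activity via heat shock element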
# Numbers stand for hits; . = inactive; ? = inconclusive; / = no result shown.
SMILES,L major viab,Hsp70 act,HSF-1 act,T cruzi repl,HSF1 inh
CCN(CC)S(=O)(=O)c1cc(C(=O)Nc2cc(C)on2)ccc1Cl,/,/,.,.,-61
COc1ccc(/C=C/C(=O)OC(C)CN2CCCCC2)cc1 (stereo not given),/,/,.,.,.
Nc1c(N(CCO)C(=O)/C=C/c2ccco2)c(=O)[nH]c(=O)n1Cc1ccccc1,.,.,.,.,.
Cc1ccc2cc(CN(CC3CCCO3)C(=S)Nc3ccccc3)c(=O)[nH]c2c1C (stereo not given),67,.,.,.,.
Cc1cccc(C(=O)N/N=C/c2ccc3c(c2)OCO3)n1,.,.,.,.,.
CC(C(=O)NCCc1ccc(F)cc1)N1CCN(Cc2ccccc2)CC1 (stereo not given),82.8,.,.,.,.
COc1ccc(N2CCC(CNC(=S)Nc3cccc(OC)c3)C2)cc1 (stereo not given),60,.,.,.,.
CCOc1cc(/C=C2/COc3ccccc3C2=O)ccc1OCC(=O)N(C)C,100.4,.,/,/,/
Cc1cc(NC2CCCC2)n2nc(C)c(-c3ccccc3)c2n1,/,/,52,60,.
Cc1ccc(C(=O)Nc2cccc([N+](=O)[O-])c2)cc1S(=O)(=O)Nc1ccc(C(=O)O)cc1,.,.,.,.,.
COc1ccc(C(=O)C(CCCCC(CN(C)C)C(=O)c2ccc(OC)cc2)CN(C)C)cc1 (stereo not given),100,.,.,.,.
CC(C)CCNC(=O)Cn1c(=O)oc2cc(S(=O)(=O)N3CCc4ccccc43)ccc21,99,.,.,.,.
CCOC(=O)c1c(NC(=O)CN2CCN(C(=O)c3ccco3)CC2)sc2c1CCCC2,52,.,.,.,.
Cc1c(Cl)cccc1NC(=O)C1Cc2ccccc2CN1C(=O)c1ccccc1 (stereo not given),.,.,.,.,.
Cc1ccc2nc(N(CCCN(C)C)C(=O)c3ccco3)sc2c1,.,.,.,55.8,.
Cc1cc(C)cc(-n2nnnc2SCC(=O)Nc2cccc(NC(=O)c3ccco3)c2)c1,.,.,.,.,.
Cc1ccc(C(=O)Nc2ccccc2SCC2CSc3nc4ccccc4c(=O)n32)cc1 (stereo not given),50,.,.,.,.
COc1ccc(CNC(=O)c2nc(S(=O)(=O)Cc3ccccc3)ncc2Cl)cc1,/,/,248,.,.
Cc1ccc(S(=O)(=O)Nc2ccccn2)cc1[N+](=O)[O-],.,.,.,.,.
O=[N+]([O-])c1ccccc1N/N=C/c1ccc2c(c1)OCO2,.,.,65,.,.
Oc1ccc(/C=N/NC(=S)NCCN2CCOCC2)c(O)c1,96,.,.,.,.
O=c1c(Cl)c(N2CCN(c3ccc(F)cc3)CC2)cnn1C12CC3CC(CC(C3)C1)C2,62.5,.,.,63.1,.
CCCCCCCCOC(=O)C[N+](C)(C)C/C=C(/C)Cl,67,.,.,.,.
N#CCc1nn(-c2ccccc2)c2ncnc(N)c12,/,/,.,.,-60
CCC/C(=N/NC(=O)c1ccccc1Cl)c1ccccc1,95.1,.,.,.,.
SMILES,L major viab,Hsp70 act,HSF-1 act,T cruzi repl,HSF1 inh
Cn1c(CN2CCCCC2)nc2cc(NS(=O)(=O)c3ccc(Cl)cc3)ccc21,66,.,.,.,.
CSCCC(NC(=O)COc1ccccc1)C(=O)OCC(=O)c1ccccc1 (stereo not given),/,/,.,.,.
CCOC(=O)CNC(=S)N(Cc1cccs1)C1CCCCC1,.,.,.,.,.
Cc1sc2ncnc(N3CCN(C(=O)c4ccco4)CC3)c2c1C,.,.,.,.,.
Cc1cc(Cl)ccc1NC(=S)NCCN1CCOCC1,60,.,.,.,.
CCOC(=O)CNC(=O)CN1CCC(c2nc3ccccc3[nH]2)CC1,/,/,.,.,.
CC(=O)NC(C(=O)c1ccccc1)C(=O)c1ccccc1,.,.,.,.,.
Cc1cc(NCCCn2ccnc2)n2ncc(-c3ccccc3)c2n1,89,.,/,/,/
CC1(C)c2[nH]c3ccccc3c2C[C@H]2C(=O)N(CCCCCO)CC(=O)N21,/,/,.,.,.
Cc1cc(-c2ccccc2)n2ncc(-c3ccccc3)c2n1,.,.,.,.,.
CCOC(=O)N1CCN(CC(O)COc2ccccc2C(C)(C)C)CC1 (stereo not given),.,.,.,.,.
CCc1nc(N)nc(N)c1-c1ccc(Cl)c([N+](=O)[O-])c1,/,/,.,/,.
CN(C)S(=O)(=O)c1cccc(NC(=O)COC(=O)c2ccc3c(c2)OCO3)c1,.,.,.,.,.
COc1ccc(C(c2nnnn2C2CCCC2)N2CCC(C(N)=O)CC2)c(OC)c1 (stereo not given),.,.,.,.,.
CCOC(=O)c1sc(=S)n(CC)c1NC(=O)c1ccccc1,/,/,.,.,.
Cc1ccc(C=Nc2ccc(N(C)C)cc2)o1,80,.,.,61,.
Cc1cc(C)c[n+](C(C)C(=O)c2ccc(-c3ccccc3)cc2)c1 (stereo not given),67,.,.,.,.
O=C(NCCc1nc2ccccc2[nH]1)c1ccc(F)cc1,.,.,.,.,.
COc1cc(CNC2CCCC2)cc(Cl)c1OCc1ccccc1F,100,.,.,58,.
O=C(Cc1c(F)cccc1Cl)N/N=C/c1cccnc1,/,/,.,.,.
COc1ccc2c(c1)CCc1c-2n[nH]c1C(=O)NCCC(C)C,/,/,51,.,.
CC1CCN(c2nc3ccccc3nc2C(C#N)C(=O)OC2CCCCC2)CC1 (stereo not given),.,.,.,.,.
O=C(N/N=C\c1ccc(-c2ccc([N+](=O)[O-])cc2)o1)C1COc2ccccc2O1 (stereo not given),96.0,.,.,59.3,.
COc1ccc(CCNC(=O)c2cc(-c3ccc(C)c(C)c3O)n[nH]2)cc1OC,93,.,.,.,.
COc1ccccc1-n1c(SCC(=O)Nc2ccc3c(c2)OCO3)nc2c(c1=O)SCC2,89,.,.,.,.
SMILES,L major viab,Hsp70 act,HSF-1 act,T cruzi repl,HSF1 inh
COC(=O)c1cnn(-c2ccc(C)c(C)c2)c1-n1cccc1,65,.,.,.,.
O=C(NCCc1ccccc1)c1ccc2c(c1)S(=O)(=O)c1ccccc1C2=O,/,/,.,.,.
C=CCOC(=O)C1=C(C)NC(SCC(N)=O)=C(C#N)C1c1ccc(C)cc1 (stereo not given),/,/,.,.,.
COc1ccc(Cl)cc1Nc1nc(-c2sc(NC(=O)C(C)(C)C)nc2C)cs1,95.8,.,.,.,.
Cc1ccn2c(C(=O)N/N=C/c3ccc(Cl)cc3)c(C)nc2c1,/,/,.,.,.
COC(=O)c1ccccc1NC(=O)C1CCN(S(=O)(=O)c2cc(C)ccc2OC)CC1,76,.,.,.,.
CCn1c(N2CCN(S(=O)(=O)c3ccccc3C(F)(F)F)CC2)nc2ccccc21,73.9,.,.,.,.
CCOC(=O)C1=C(c2ccccc2)Nc2ncnn2C1c1cc(OC)ccc1OC (stereo not given),100,.,.,.,.

# Assay outcomes as filed in PubChem.
